Reference: ChEMBL document CHEMBL1125448, “(Aminoalkoxy)chromones. Selective sigma receptor ligands” (J Med Chem, 1992)

Key:
Type in all cases: tissue-based
D(2) dopamine receptor [1] = biological target: T1, D(2) dopamine receptor (Rattus norvegicus, UniProt P61169); assay: Affinity towards dopamine receptor D2 was determined by competition studies using [3H]sulpiride in rat striatum.
Summary of the method: (§1)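 Competition binding values reported as mean ± SEM of triplicate determinations, with some entries from N = 3, 4, 6 or 7 determinations.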

D(2) dopamine receptor [2] = biological target: T1, D(2) dopamine receptor; assay: Affinity towards dopamine receptor D2 site was determined by competition studies using [3H]sulpiride in rat striatum.; summary of the method: as §1
D(2) dopamine receptor [3] = biological target: T1, D(2) dopamine receptor; assay: Affinity towards dopamine D2 site was determined by competition studies using [3H]sulpiride in rat striatum.; summary of the method: as §1

T1 sequence (P61169 whole entry): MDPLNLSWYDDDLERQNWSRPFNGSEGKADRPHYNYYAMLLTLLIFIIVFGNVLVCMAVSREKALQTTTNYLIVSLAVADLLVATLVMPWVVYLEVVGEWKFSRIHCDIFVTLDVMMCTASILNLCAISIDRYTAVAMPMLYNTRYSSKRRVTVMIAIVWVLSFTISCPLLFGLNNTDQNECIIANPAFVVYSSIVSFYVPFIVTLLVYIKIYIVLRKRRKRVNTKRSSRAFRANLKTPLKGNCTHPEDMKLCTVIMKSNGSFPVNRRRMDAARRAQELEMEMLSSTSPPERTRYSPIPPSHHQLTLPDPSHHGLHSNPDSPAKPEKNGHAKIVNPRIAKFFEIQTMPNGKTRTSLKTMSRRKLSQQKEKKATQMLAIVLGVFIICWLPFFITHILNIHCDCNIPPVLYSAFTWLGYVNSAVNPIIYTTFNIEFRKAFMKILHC

Ki (D(2) dopamine receptor [1]) [µM]	Ki (D(2) dopamine receptor [2]) [µM]	Compound	other results
6.5	–	O=c1cc(-c2ccccc2)oc2ccc(OCCCCCCCN3CCC(O)CC3)cc12	–
1.4	–	O=c1cc(-c2cccs2)oc2ccc(OCCCCCCN3CCCCC3)cc12	–
–	4	O=c1cc(-c2cccs2)oc2ccc(OCCCCCCN3CCC(O)CC3)cc12	–
–	14	O=c1cc(C2CCC2)oc2ccc(OCCCCCCN3CCC(O)CC3)cc12	–
–	6.4	O=c1cc(-c2cccc(Cl)c2)oc2ccc(OCCCCCCN3CCC(O)CC3)cc12	–
5.5	–	O=c1cc(C2CCC2)oc2ccc(OCCCCCCN3CCCCC3)cc12	–
–	11	O=c1cc(-c2cccc(F)c2)oc2ccc(OCCCCCCN3CCC(O)CC3)cc12	–
3.2	–	O=c1cc(C2CCCC2)oc2ccc(OCCCCCCN3CCCCC3)cc12	–
–	9.5	COc1cccc(-c2cc(=O)c3cc(OCCCCCCN4CCC(O)CC4)ccc3o2)c1	–
–	21	O=c1cc(C2CCCC2)oc2ccc(OCCCCCCN3CCC(O)CC3)cc12	–
–	3.8	O=c1cc(-c2cccnc2)oc2ccc(OCCCCCCN3CCC(O)CC3)cc12	–
–	3.7	COc1ccc(-c2cc(=O)c3cc(OCCCCCCN4CCC(O)CC4)ccc3o2)cc1	–
4.7	–	Cc1c(C2CCCCC2)oc2ccc(OCCCCCCN3CCC(O)CC3)cc2c1=O	–
14	–	O=c1cc(C2CCCCC2)oc2ccc(OCCCCCCN3CCOCC3)cc12	–
7.7	–	O=c1cc(C2CCCCC2)oc2ccc(OCCCCCCN3CCCCC3)cc12	–
–	6.9	O=c1cc(-c2ccncc2)oc2ccc(OCCCCCCN3CCC(O)CC3)cc12	–
0.57	–	CC1CCN(CCCCCCOc2ccc3oc(-c4ccccc4)cc(=O)c3c2)CC1	–
2.7	–	O=c1cc(-c2ccccc2)oc2ccc(OCCCCCCN3CCC(CCO)CC3)cc12	–
–	12	O=c1cc(C2CCCCC2)oc2ccc(OCCCCCN3CCC(O)CC3)cc12	–
5.5	–	O=c1cc(-c2ccccc2)oc2ccc(OCCCCCCN3CCCC(O)C3)cc12 (stereo not given)	–
2.3	–	O=c1cc(-c2cccnc2)oc2ccc(OCCCCCCN3CCCCC3)cc12	–
–	3.8	O=c1cc(-c2ccc(F)cc2)oc2ccc(OCCCCCCN3CCC(O)CC3)cc12	–
1.8	–	O=c1cc(-c2ccncc2)oc2ccc(OCCCCCCN3CCCCC3)cc12	–
–	2.3	O=c1cc(-c2ccccc2)oc2ccc(OCCCCCCN3CCCCCC3)cc12	–
–	11	O=c1cc(-c2ccc(Cl)cc2)oc2ccc(OCCCCCCN3CCC(O)CC3)cc12	–
13	–	CC(C)Cc1cc(=O)c2cc(OCCCCCN3CCC(O)CC3)ccc2o1	–
–	4.1	O=c1cc(-c2ccccc2Cl)oc2ccc(OCCCCCCN3CCC(O)CC3)cc12	–
2.3	–	O=c1cc(-c2ccccc2)oc2ccc(OCCCCCCN3CCCC3)cc12	–
3.7	–	O=c1cc(-c2ccccc2)oc2ccc(OCCCCCCN3CCC(O)CC3)cc12	–
2.2	–	O=c1cc(-c2ccccc2Cl)oc2ccc(OCCCCCCN3CCCCC3)cc12	–

Further lines, the compound ahead of its results:

Compound	Ki (D(2) dopamine receptor [1]) [µM]	Ki (D(2) dopamine receptor [2]) [µM]	other results
CN(C)CCOc1ccc2c(=O)cc(-c3ccccc3)oc2c1	13	–	–
O=c1cc(-c2ccccc2)oc2ccc(OCCCCCCCCN3CCC(O)CC3)cc12	8.9	–	–
O=c1cc(-c2ccccc2)oc2ccc(OCCCCCCN3CCN(CCO)CC3)cc12	–	8.3	–
O=c1cc(-c2ccccc2)oc2ccc(OCCCCN3CCC(O)CC3)cc12	6.8	–	–
O=c1cc(-c2ccccc2)oc2ccc(OCCCCCN3CCC(O)CC3)cc12	5.1	–	–
O=c1cc(-c2ccccc2)oc2cc(OCCCCCCN3CCC(O)CC3)ccc12	6	–	–
CN(C)CCOc1ccc2oc(-c3ccccc3)cc(=O)c2c1	4.5	–	–
O=c1cc(-c2ccccc2)oc2cccc(OCCCCCCCN3CCC(O)CC3)c12	2.4	–	–
O=c1cc(-c2ccccc2)oc2cc(OCCCCCCCN3CCC(O)CC3)ccc12	4	–	–
CCOC(=O)C1CCCN(CCCCCCOc2ccc3oc(-c4ccccc4)cc(=O)c3c2)C1 (stereo not given)	–	0.7	–
O=c1cc(-c2ccccc2)oc2ccc(OCCCCCCN3CC=C(c4ccc(Cl)cc4)CC3)cc12	–	1.3	–
CN(C)CCCCCOc1ccc2oc(-c3ccccc3)cc(=O)c2c1	8.2	–	–
O=c1cc(-c2ccccc2)oc2cccc(OCCCCN3CCC(O)CC3)c12	–	9.5	–
CN(CCO)CCCCCCOc1ccc2oc(-c3ccccc3)cc(=O)c2c1	–	4.5	–
Cc1c(-c2ccccc2)oc2ccc(OCCCCCCN3CCC(O)CC3)cc2c1=O	–	2.7	–
CN(C)CCCOc1ccc2oc(-c3ccccc3)cc(=O)c2c1	–	3.6	–
CN(C)CCCCCCCCCOc1ccc2oc(-c3ccccc3)cc(=O)c2c1	2.2	–	–
NCCCCCCOc1ccc2oc(-c3ccccc3)cc(=O)c2c1	–	8.2	–
COc1cccc(-c2cc(=O)c3cc(OCCCCCN4CCC(O)CC4)ccc3o2)c1	–	6.2	–
O=c1cc(-c2ccccc2)oc2cc(OCCCCCCCCN3CCC(O)CC3)ccc12	2.8	–	–
O=c1cc(-c2ccccc2)oc2cccc(OCCCCCN3CCC(O)CC3)c12	–	5.1	–
O=c1cc(-c2ccccc2)oc2ccc(OCCCCCCN3CCC(O)(c4ccc(Cl)cc4)CC3)cc12	–	0.99	–
O=c1cc(-c2ccccc2)oc2cc(OCCCCN3CCC(O)CC3)ccc12	1	–	–

Compound	Ki (D(2) dopamine receptor [1]) [µM]	Ki (D(2) dopamine receptor [2]) [µM]	other results
Cc1c(-c2ccccc2)oc2ccc(OCCC/C=C/CN3CCC(O)CC3)cc2c1=O	–	2.7	–
O=c1cc(-c2ccccc2)oc2ccc(OCCCCCCN3CCCCC3)cc12	–	–	Ki (D(2) dopamine receptor [3]): 4.5 µM
O=c1cc(-c2ccccc2)oc2cccc(OCCCN3CCC(O)CC3)c12	–	8.4	–
CN(C)CCCCCCCOc1ccc2oc(-c3ccccc3)cc(=O)c2c1	12	–	–
CN(C)CCCCCCCCCCOc1ccc2oc(-c3ccccc3)cc(=O)c2c1	2.7	–	–
O=c1cc(-c2ccccc2)oc2ccc(OCCCCCCN3CCN(c4ccccn4)CC3)cc12	–	3	–
COc1ccc(-c2cc(=O)c3cc(OCCCCCN4CCC(O)CC4)ccc3o2)cc1	–	4.2	–
O=c1cc(-c2ccccc2)oc2ccc(OCCCCCCN3CCC(n4c(O)nc5ccccc54)CC3)cc12	–	0.22	–
O=c1cc(-c2ccccc2)oc2ccc(OCCCCCCN3CCN(c4ccc(Cl)cc4)CC3)cc12	–	1.3	–
CCOC(=O)C1CCN(CCCCCCOc2ccc3oc(-c4ccccc4)cc(=O)c3c2)CC1	–	2.8	–
CN(CCCCCCOc1ccc2oc(-c3ccccc3)cc(=O)c2c1)Cc1ccccc1	–	1.8	–
O=c1cc(-c2ccccc2)oc2cccc(OCCCCCCN3CCC(O)CC3)c12	–	6.1	–
O=c1cc(-c2ccccc2)oc2ccc(OCCCCCCN3CCNCC3c3ncccn3)cc12 (stereo not given)	1.3	–	–
O=c1cc(-c2ccccc2)oc2c(OCCCCCCN3CCC(O)CC3)cccc12	0.94	–	–
O=c1cc(-c2ccccc2)oc2cc(OCCCCCN3CCC(O)CC3)ccc12	5.9	–	–
CN(C)CCCCCCCCOc1ccc2oc(-c3ccccc3)cc(=O)c2c1	2.8	–	–
O=c1cc(-c2ccccc2)oc2ccc(OCCCN3CCC(O)CC3)cc12	3.4	–	–
CN(C)CCCCOc1ccc2oc(-c3ccccc3)cc(=O)c2c1	4.2	–	–
O=C1NCN(c2ccccc2)C12CCN(CCCCCCOc1ccc3oc(-c4ccccc4)cc(=O)c3c1)CC2	–	0.18	–
COc1c(-c2ccccc2)oc2ccc(OCCCCCCN3CCC(O)CC3)cc2c1=O	2.6	–	–
O=c1cc(-c2ccccc2)oc2ccc(OCCCCCCN3CCOCC3)cc12	–	18	–
CCN(CC)CCCCCCOc1ccc2oc(-c3ccccc3)cc(=O)c2c1	–	3.6	–
